Data published in ChEMBL document CHEMBL1143369, “Guanidine and 2-aminoimidazoline aromatic derivatives as alpha2-adrenoceptor ligands: searching for structure-activity relationships” (J Med Chem, 2009).
Activity calls are given as the source filed them. The calls are words filed in the database; no cut-off is given here.

What was measured:
[1] = target: T1, Adrenergic receptor alpha-2 (Homo sapiens, UniProt P08913+P18825+P18089); test: Displacement of [3H]RX821002 from alpha2 adrenoceptor in human prefrontal cortex neural membrane after 30 mins by liquid scintillation spectrometry; assay type: tissue-based
T1 sequence (P08913 whole entry): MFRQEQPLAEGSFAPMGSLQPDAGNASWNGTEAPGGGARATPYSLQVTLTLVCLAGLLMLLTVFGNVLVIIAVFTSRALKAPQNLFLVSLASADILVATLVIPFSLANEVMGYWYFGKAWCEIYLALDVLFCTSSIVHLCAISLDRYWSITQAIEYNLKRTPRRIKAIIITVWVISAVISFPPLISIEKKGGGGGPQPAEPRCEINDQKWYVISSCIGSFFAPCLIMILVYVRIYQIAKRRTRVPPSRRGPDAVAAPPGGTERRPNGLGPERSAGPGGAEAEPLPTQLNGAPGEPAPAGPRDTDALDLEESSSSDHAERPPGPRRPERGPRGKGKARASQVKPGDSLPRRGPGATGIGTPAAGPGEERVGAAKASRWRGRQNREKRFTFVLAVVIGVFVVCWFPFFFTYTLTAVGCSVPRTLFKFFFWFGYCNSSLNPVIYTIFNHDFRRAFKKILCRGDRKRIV
T1 sequence (P18825 whole entry): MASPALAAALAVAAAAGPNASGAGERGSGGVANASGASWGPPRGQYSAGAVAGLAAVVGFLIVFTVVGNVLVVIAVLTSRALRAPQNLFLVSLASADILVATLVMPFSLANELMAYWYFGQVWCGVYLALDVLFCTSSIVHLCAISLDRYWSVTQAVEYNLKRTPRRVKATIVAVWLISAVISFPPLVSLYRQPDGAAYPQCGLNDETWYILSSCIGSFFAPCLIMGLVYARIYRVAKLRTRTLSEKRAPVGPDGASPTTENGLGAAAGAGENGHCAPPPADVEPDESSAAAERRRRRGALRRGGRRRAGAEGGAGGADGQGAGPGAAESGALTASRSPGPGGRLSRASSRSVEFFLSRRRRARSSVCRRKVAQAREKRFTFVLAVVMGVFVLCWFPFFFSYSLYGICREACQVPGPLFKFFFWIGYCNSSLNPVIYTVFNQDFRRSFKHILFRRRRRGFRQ
T1 sequence (P18089 whole entry): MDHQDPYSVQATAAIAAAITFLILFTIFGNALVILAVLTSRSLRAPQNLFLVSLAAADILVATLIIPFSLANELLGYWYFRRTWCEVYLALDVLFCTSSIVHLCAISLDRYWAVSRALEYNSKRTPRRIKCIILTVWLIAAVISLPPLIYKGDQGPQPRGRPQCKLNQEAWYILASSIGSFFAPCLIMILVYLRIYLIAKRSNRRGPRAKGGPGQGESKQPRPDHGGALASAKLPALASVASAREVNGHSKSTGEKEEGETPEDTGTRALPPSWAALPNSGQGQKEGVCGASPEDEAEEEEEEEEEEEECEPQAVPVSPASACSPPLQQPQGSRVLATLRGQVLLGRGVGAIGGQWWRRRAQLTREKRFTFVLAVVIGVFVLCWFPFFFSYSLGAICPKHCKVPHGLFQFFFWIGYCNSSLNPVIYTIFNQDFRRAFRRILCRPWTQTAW

[2] = target: T2, Adrenergic receptor alpha-2 (Homo sapiens) (UniProt P08913+P18825+P18089); test: Intrinsic activity at alpha2 adrenoceptor in human cortical membrane at 0.0001 to 1000 uM after 2 hrs by [35S]GTPgammaS binding assay relative to UK-14304; assay type: functional, cell membranes
How it was run: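 Human postmortem PFC membranes (40 µg protein) incubated 2 h at 30 °C with 0.5 nM [35S]GTPγS in buffer of EGTA, MgCl2, 100 mM NaCl, GDP and Tris-HCl pH 7.4. Compound tested at 8 concentrations (10^-10 to 10^-3 M). Bound label collected by GF/C filtration.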

[3] = target: T1, Adrenergic receptor alpha-2; test: Agonist activity at alpha2 adrenoceptor in human cortical membrane after 2 hrs by [35S]GTPgammaS binding assay; assay type: functional, cell membranes
Rattus norvegicus [4] = test: Antidepressant activity in Sprague-Dawley rat assessed as increase in extracellular noradrenaline level in prefrontal cortex at 1 to 100 uM administered locally by microdialysis measured after every 70 mins by HPLC; assay type: functional
How it was run: (§1)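 Male Sprague-Dawley rats (250-300 g), freely moving, with a PFC probe implanted under chloral hydrate 20-24 h earlier. Perfused with aCSF pH 7.4 at 1 µL/min. Drug dissolved in aCSF and reverse-dialysed for 70 min at each step of 1, 10 and 100 µM. Dialysate sampled every 35 min, NA measured by HPLC with amperometric detection at +650 mV. Values are % of mean of 3 basal samples, ANOVA versus aCSF controls.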

Rattus norvegicus [5] = test: Antidepressant activity in Sprague-Dawley rat assessed as increase in extracellular noradrenaline level in prefrontal cortex at 1 uM administered locally by microdialysis measured after every 70 mins by HPLC; assay type: functional, organism-based; how it was run: as §1
Rattus norvegicus [6] = test: Antidepressant activity in Sprague-Dawley rat assessed as increase in extracellular noradrenaline level in prefrontal cortex at 10 mg/kg, ip […] by HPLC; assay type: functional; details: route intraperitoneal
Rattus norvegicus [7] = test: Antidepressant activity in Sprague-Dawley rat assessed as increase in extracellular noradrenaline level in prefrontal cortex at 100 uM administered locally by microdialysis measured after every 70 mins by HPLC; assay type: functional; how it was run: as §1
[8] = target: T2, Adrenergic receptor alpha-2 (Homo sapiens); test: Antagonist activity at alpha2 adrenoceptor in human prefrontal cortex neural membrane at 10 uM assessed as rightwards shift in UK-14304 EC50 by [35S]GTPgammaS binding assay; assay type: functional, tissue-based
How it was run: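 Human postmortem prefrontal cortex P2 membranes (40 µg protein) incubated 120 min at 30 °C with shaking in 0.5 nM [35S]GTPγS, 1 mM EGTA, 3 mM MgCl2, 100 mM NaCl, GDP, Tris-HCl pH 7.4. Nonspecific binding with 10 µM unlabeled GTPγS.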

| Structure (SMILES) | pKi [1] | Activity [8] | Emax [2] | EC50 [3] | Emax (Rattus norvegicus [4]) | Activity (Rattus norvegicus [5]) | Activity (Rattus norvegicus [6]) | Emax (Rattus norvegicus [7]) |
| --- | --- | --- | --- | --- | --- | --- | --- | --- |
| CCN(C)c1ccc(NC2=NCCN2)cc1 | 7.38 | – | 103% | 1.9 µM | – | – | – | – |
| CNc1ccc(NC2=NCCN2)cc1 | 7.27 | – | 98% | 61.4 µM | – | – | – | – |
| CCNc1ccc(NC2=NCCN2)cc1 | 6.75 | – | 95% | 59.3 µM | – | – | – | – |
| CCC(CC)c1ccc(NC(=N)N)cc1 | – | – | 89% | 38.7 µM | – | – | – | – |

Further lines, with some results ahead:

| pKi [1] | Activity [8] | Structure (SMILES) | Emax [2] | EC50 [3] | Emax (Rattus norvegicus [4]) | Activity (Rattus norvegicus [5]) | Activity (Rattus norvegicus [6]) | Emax (Rattus norvegicus [7]) |
| --- | --- | --- | --- | --- | --- | --- | --- | --- |
| 6.95 | – | CNc1ccc(NC(=N)N)cc1 | 87% | 82.3 µM | – | – | – | – |
| 7.12 | – | CCN(C)c1ccc(NC(=N)N)cc1 | 92% | 16.2 µM | – | – | – | – |
| 9.04 | – | COC1(C2=NCCN2)COc2ccccc2O1 (centres undefined) | – | – | 290% | Active | – | – |
| 6.58 | Active | CCNc1ccc(NC(=N)N)cc1 | – | – | – | – | 161% | 304% |
